In ChEMBL document CHEMBL1130251, “Enzymatic properties of the unnatural beta-L-enantiomers of 2',3'-dideoxyadenosine and 2',3'-didehydro-2',3'-dideoxyadenosine” (J Med Chem, 1997):

Assays:
[1] = compound: Nc1ncnc2c1ncn2[C@H]1C=C[C@@H](CO)O1; assay: (§1) Inhibitory activity against bovine liver adenosine Kinase; NS, […]=nonsubstrate, noninhibitor/inhibitor; settings: Bos taurus
Summary of the method: (§2)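 Adenosine kinase purified from bovine liver, 0.38–7.6 μg·mL⁻¹, at 37 °C. Medium: 100 mM Tris HCl pH 7.4, 100 mM KCl, 4.8 mg·mL⁻¹ BSA, 0.5 mM MgCl2, 1 mM ATP, test nucleoside. 5'-Phosphorylation monitored by C-18 HPLC (phosphate pH 6/acetonitrile gradient). Inhibition assessed against 50 μM adenosine.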

[2] = compound: Nc1ncnc2c1ncn2[C@H]1CC[C@@H](CO)O1; assay: as §1; settings: Bos taurus; summary of the method: as §2

B1: Adenosine kinase (Toxoplasma gondii), Q9TVW2 (protein)
chain: MAVDSSNSATGPMRVFAIGNPILDLVAEVPSSFLDEFFLKRGDATLATPEQMRIYSTLDQFNPTSLPGGSALNSVRVVQKLLRKPGSAGYMGAIGDDPRGQVLKELCDKEGLATRFMVAPGQSTGVCAVLINEKERTLCTHLGACGSFRLPEDWTTFASGALIFYATAYTLTATPKNALEVAGYAHGIPNAIFTLNLSAPFCVELYKDAMQSLLLHTNILFGNEEEFAHLAKVHNLVAAEKTALSTANKEHAVEVCTGALRLLTAGQNTGATKLVVMTRGHNPVIAAEQTADGTVVVHEVGVPVVAAEKIVDTNGAGDAFVGGFLYALSQGKTVKQCIMCGNACAQDVIQHVGFSLSFTSLPC
- Km [1]: NS, NI/Ado
- Km [2]: NS, NI/Ado
